Measurements of several laboratories.
Compare with care: the assays were run in different laboratories.
Cell line: T47D
Read-out: cell growth or viability

COc1ccc(-c2ccc(-c3ccc(C(=N)N)nc3)s2)cc1 — GI50 (SRB): 1.92 µM
CC/C(=C(\c1ccc(O)cc1)c1ccc(OCCNC)cc1)c1ccccc1 — IC50 (5 days): 4.29 µM
CCCCCCCC(=O)NCC(=O)OC — inhibition (MTT; 10 µM; 48 h): 23%
O=C1Nc2ccccc2C1=NNc1nnc2n1N=C(c1ccccc1)CS2 — inhibition (SRB; 10 µM): 36%
COc1cccc(Oc2ccccc2NC(=O)CNC(=O)c2cccc3ccccc23)c1 — GI50 (SRB; 48 h): 0.138 µM
COc1ccc(C(=O)/C=C/c2cccc(Cl)c2)cc1S(N)(=O)=O — GI50 (SRB; 48 h): 2.1 µM
O=C1C[C@@H](c2ccc(O)cc2)Oc2cc(O)cc(O)c21 — IC50 (MTT; 48 h): 4.17 µM
COc1ccccc1/C=C/C(=O)c1ccc(OC)c(S(N)(=O)=O)c1 — inhibition (SRB; 10 µM): 83%
CC/C(=C(/c1ccc(OCCNC)cc1)c1ccc(B2OC(C)(C)C(C)(C)O2)cc1)c1ccccc1 — IC50 (5 days): 8.73 µM
COc1ccc(-c2ccc(-c3ccc(C(=N)N)nc3)s2)cc1Cl — GI50 (SRB): 1.99 µM
CC[C@H](C)C(=O)O[C@H]1C[C@H](O)C=C2C=C[C@H](C)[C@H](CC[C@@H](O)C[C@@H](O)CC(=O)O)[C@H]21 — IC50 (SRB; 72 h): 133 mg/L
